Measured values as given in ChEMBL document CHEMBL1140169, “Discovery of novel PPAR ligands by a virtual screening approach based on pharmacophore modeling, 3D shape, and electrostatic similarity screening” (J Med Chem, 2008).
Active and inactive are the calls of the source. The calls are words filed in the database; no cut-off is given here.

Assays:
[1] = biological target: T1, Peroxisome proliferator-activated receptor delta (Homo sapiens) (UniProt Q03181); assay: Antagonist activity at human PPARdelta ligand binding domain expressed in MEF cells co-transfected with Gal4-DBD assessed as reduction of L165041-induced transactivation response at 1 uM by luciferase reporter gene assay; format: cell-based
T1 sequence (whole entry): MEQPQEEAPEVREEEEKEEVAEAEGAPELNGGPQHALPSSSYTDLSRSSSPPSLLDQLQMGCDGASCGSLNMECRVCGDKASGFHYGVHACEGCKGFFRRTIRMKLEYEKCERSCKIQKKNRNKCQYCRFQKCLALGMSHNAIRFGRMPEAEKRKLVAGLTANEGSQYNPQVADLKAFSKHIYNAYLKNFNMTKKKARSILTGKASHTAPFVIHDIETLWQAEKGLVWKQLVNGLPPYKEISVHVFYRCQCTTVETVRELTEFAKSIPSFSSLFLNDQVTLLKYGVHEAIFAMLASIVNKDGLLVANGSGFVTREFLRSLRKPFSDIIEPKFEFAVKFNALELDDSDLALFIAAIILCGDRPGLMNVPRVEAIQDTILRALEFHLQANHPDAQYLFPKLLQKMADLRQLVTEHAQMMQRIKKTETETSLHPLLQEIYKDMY
Method in brief: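 MEFs transfected with Gal4-hPPARδ-LBD, UAS-luciferase reporter and CMV-β-gal. Starting 6 h post-transfection, cells were co-treated with 1 µM L165041 and a range of compound doses. After 18 h, β-gal-normalized luciferase was compared with the L165041 response. Triplicates measured in duplicate.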

[2] = biological target: T2, Peroxisome proliferator-activated receptor gamma (Homo sapiens) (UniProt P37231); assay: Activation of human PPARgamma ligand binding domain expressed in MEF cells co-transfected with fused Gal4-DBD at 10 uM after 18 hrs by luciferase reporter gene assay relative to rosiglitazone; format: cell-based
T2 sequence (whole entry): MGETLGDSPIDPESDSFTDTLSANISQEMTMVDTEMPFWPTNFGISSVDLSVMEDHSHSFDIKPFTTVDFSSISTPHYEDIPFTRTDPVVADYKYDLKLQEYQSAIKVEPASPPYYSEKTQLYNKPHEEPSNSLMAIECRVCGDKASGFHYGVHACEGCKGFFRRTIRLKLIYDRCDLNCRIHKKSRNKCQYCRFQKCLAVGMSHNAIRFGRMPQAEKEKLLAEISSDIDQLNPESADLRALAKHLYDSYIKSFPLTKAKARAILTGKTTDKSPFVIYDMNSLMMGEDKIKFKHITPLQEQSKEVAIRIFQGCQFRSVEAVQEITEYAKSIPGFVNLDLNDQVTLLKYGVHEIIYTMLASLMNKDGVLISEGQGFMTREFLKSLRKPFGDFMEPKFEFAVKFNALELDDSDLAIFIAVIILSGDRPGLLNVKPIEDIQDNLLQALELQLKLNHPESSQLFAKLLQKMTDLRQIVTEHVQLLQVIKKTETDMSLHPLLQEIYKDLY
Method in brief: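 MEFs (DMEM, 10% calf serum) transfected with Gal4-hPPARγ-LBD, 4xUAS-TK-Luc and CMV-β-gal by Metafectene. Compound at 10 µM was added 6 h later and luciferase/β-gal read after 18 h. Activity is expressed as percent of the response to 1 µM rosiglitazone. Triplicates measured in duplicate.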

[3] = biological target: T3, Peroxisome proliferator-activated receptor alpha (Homo sapiens) (UniProt Q07869); assay: Activation of human PPARalpha ligand binding domain expressed in mouse Hepa 1-6 cells co-transfected with fused Gal4-DBD at 0.1 to 10 uM by luciferase reporter gene assay relative to control; format: cell-based
T3 sequence (whole entry): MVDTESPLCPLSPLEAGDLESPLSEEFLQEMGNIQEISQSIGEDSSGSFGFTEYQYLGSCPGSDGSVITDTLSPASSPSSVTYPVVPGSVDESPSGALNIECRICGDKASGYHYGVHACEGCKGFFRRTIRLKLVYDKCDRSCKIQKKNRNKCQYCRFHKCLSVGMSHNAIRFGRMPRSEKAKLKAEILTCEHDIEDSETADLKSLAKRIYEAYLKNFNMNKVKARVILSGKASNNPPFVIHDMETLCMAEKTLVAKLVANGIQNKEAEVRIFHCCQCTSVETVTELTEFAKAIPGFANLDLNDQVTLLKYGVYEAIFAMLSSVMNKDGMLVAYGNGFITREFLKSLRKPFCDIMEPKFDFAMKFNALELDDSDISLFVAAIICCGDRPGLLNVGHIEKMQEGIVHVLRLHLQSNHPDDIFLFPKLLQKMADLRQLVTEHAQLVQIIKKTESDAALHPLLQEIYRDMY
Method in brief: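 Hepa 1-6 cells (MEM, 10% FCS, penicillin/streptomycin) transfected at 50–70% confluence using Metafectene with Gal4-hPPARα-LBD (0.001 µg plus 0.099 µg pBSK), 4xUAS-TK-Luc reporter and CMV-β-galactosidase. Six hours later, compound was added at 0.1, 1 and 10 µM. Lysis and luminometry after 18 h. Luciferase normalized to β-gal, expressed as fold induction over 0.1% DMSO vehicle. Triplicates, each measured in duplicate.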

[4] = biological target: T4, Peroxisome proliferator-activated receptor gamma (Homo sapiens, UniProt P37231)
T4 sequence (P37231 whole entry): T2 sequence (whole entry)

[5] = biological target: T5, Peroxisome proliferator-activated receptor delta (Homo sapiens, UniProt Q03181); assay: Displacement of fluorescent pan PPAR agonist form GST-tagged human PPARdelta ligand binding domain by FRET assay
T5 sequence (Q03181 whole entry): T1 sequence (whole entry)
Method in brief: (§1)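 TR-FRET (LanthaScreen) competitive binding: purified GST-tagged PPAR LBD labelled with terbium anti-GST antibody, with a fluorescent pan-PPAR agonist tracer. Displacement was read as RFU over dose-response series in triplicate. IC50 came from a one-site sigmoidal fit. Reference ligands were GW7647 (PPARα) and L165041 (PPARδ).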

[6] = biological target: T3, Peroxisome proliferator-activated receptor alpha (Homo sapiens); assay: Activation of human PPARalpha ligand binding domain expressed in mouse Hepa 1-6 cells co-transfected with fused Gal4-DBD at 10 uM after 18 hrs by luciferase reporter gene assay relative to GW-7647; format: cell-based
Method in brief: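 Gal4-hPPARα-LBD/UAS-luciferase transactivation in Hepa 1-6 cells (Metafectene transfection, β-gal normalization). Compound at 10 µM was added 6 h post-transfection and read 18 h later. Activity is given as percent of the response to 30 nM GW7647. Triplicates measured in duplicate.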

[7] = biological target: T6, Peroxisome proliferator-activated receptor alpha (Homo sapiens, UniProt Q07869); assay: Displacement of fluorescent pan PPAR agonist form GST-tagged human PPARalpha ligand binding domain by FRET assay; method in brief: as §1
T6 sequence (Q07869 whole entry): T3 sequence (whole entry)

| Compound | Activity [1] | Activity [2] [%] | Activity [3] | IC50 [4] [µM] | IC50 [5] [µM] | Activity [6] [%] | IC50 [7] [µM] |
| --- | --- | --- | --- | --- | --- | --- | --- |
| COC(=O)c1ccc(NC(=O)C[C@H]2C(=O)N(c3cccc(OC)c3)C(=O)N2Cc2ccc(OC)cc2)cc1 | Active | 20 | Active | 13 | 7.2 |  |  |
| CCOC(=O)C[C@H](C)NC(=O)c1csc(C2CCN(C(=O)c3c(F)cccc3Cl)CC2)n1 |  | 15 | Active | 44 |  | 20 |  |
| O=C(O)c1ccc(COc2ccc3ccccc3c2/C=N/c2ccc(N3CCOCC3)cc2)cc1 |  |  | Active |  | 34 | 15 | 43 |
| CCOC(=O)N1CCc2c(sc(NC(=O)Cc3ccc(OC)cc3)c2C(=O)Nc2ccc(C(=O)OC)cc2)C1 |  |  | Active |  |  | 40 | 1.5 |
| CCn1c(SCC(=O)Nc2ccc(C(=O)O)cc2)nnc1-c1cc2cccc(OC)c2o1 |  |  | Active |  | 390 | 15 | 1 |
